Laboratory results from article PMC6703927 (ACS chemical neuroscience, 2019).

Key:
[1] = test system: DAT cysteine mutant D385C; assay: SCAM MTSEA-biotin biotinylation, HEK-293 cells; assay type: cell-based, human; conditions: 20 μM KM822 coincubation
Summary of the method: (§1)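 SCAM used HEK-293 cells (Lipojet transfection) expressing N-terminally HA-tagged cysteine mutants on the C306A background. Cells were incubated with test compound (20 μM) before MTSEA-biotin labeling. Biotinylated DAT was pulled down on streptavidin beads and immunoblotted with anti-HA antibody. It was normalized to total DAT from unpurified lysates, then to the untreated band.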

DAT-XC/W84C [2] = molecular target: T1, DAT-XC/W84C (Homo sapiens, UniProt Q01959, C306A/W84C); assay: DA uptake dose-response inhibition assay, transiently expressed DAT mutant; assay type: cell-based; conditions: W84C vs DAT-XC
T1 sequence (Q01959 1-620 W84C/C306A): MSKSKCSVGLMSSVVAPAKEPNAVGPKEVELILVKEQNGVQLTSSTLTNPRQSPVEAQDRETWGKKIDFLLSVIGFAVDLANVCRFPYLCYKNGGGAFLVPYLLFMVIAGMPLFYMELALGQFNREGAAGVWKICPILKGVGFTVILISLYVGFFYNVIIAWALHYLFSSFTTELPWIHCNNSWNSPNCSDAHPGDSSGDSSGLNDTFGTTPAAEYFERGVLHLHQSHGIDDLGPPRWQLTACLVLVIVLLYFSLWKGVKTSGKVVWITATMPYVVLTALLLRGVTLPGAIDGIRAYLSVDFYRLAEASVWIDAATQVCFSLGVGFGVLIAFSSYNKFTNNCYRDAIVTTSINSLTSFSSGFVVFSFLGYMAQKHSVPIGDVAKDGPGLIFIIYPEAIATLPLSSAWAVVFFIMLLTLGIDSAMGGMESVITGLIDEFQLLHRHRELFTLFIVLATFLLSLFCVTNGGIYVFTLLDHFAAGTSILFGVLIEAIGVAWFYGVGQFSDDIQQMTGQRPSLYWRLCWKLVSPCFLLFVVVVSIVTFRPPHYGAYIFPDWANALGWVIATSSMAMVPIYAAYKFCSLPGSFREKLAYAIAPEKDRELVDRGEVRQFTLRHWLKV
Summary of the method: (§2)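 Mutants were made by site-directed mutagenesis. Single mutants used human WT DAT as background, and double cysteine mutants used C306A-DAT (DAT-XC). DA uptake dose-response gave IC50s from three or more independent experiments. Cysteine mutant IC50s were compared with DAT-XC, and D476 mutant IC50s with DAT-WT, by paired Student's t test.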

WT-DAT = WT-DAT (Homo sapiens, UniProt Q01959); assay: DA uptake inhibition assay, transfected COS-7 cells; assay type: cell-based; conditions: read-out: IC50 DA uptake inhibition; WT-DAT transfected COS-7 cells
WT-DAT, sequence (Q01959 whole entry): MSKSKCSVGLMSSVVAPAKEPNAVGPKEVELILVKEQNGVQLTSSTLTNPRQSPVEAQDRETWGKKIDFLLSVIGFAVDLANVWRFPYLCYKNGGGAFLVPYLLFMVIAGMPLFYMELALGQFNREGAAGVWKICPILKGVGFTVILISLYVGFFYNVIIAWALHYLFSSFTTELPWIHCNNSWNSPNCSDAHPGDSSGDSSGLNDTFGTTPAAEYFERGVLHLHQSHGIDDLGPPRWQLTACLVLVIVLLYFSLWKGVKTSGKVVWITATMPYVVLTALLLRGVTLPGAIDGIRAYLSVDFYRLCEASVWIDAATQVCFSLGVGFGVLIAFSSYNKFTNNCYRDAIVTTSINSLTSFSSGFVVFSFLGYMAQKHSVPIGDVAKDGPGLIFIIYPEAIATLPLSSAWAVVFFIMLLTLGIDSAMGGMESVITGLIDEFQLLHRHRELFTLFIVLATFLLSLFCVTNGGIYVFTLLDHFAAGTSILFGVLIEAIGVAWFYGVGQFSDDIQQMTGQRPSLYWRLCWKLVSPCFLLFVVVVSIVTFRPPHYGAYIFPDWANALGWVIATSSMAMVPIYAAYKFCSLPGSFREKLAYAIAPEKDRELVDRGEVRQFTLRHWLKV

DAT mutant D385C = assay: DA uptake dose-response inhibition assay, transiently expressed DAT mutant; assay type: cell-based, human; conditions: D385C vs DAT-XC
Summary of the method: as §2

DAT-XC/A372C [3] = assay: SCAM MTSEA-biotin biotinylation, HEK-293 cells; assay type: cell-based, human
DAT [4] = molecular target: T2, DAT (Rattus norvegicus, UniProt P23977); assay: Ex vivo slice fast scan cyclic voltammetry, Nucleus accumbens; conditions: 50 μM KM822, NAc slices
T2 sequence (P23977 whole entry): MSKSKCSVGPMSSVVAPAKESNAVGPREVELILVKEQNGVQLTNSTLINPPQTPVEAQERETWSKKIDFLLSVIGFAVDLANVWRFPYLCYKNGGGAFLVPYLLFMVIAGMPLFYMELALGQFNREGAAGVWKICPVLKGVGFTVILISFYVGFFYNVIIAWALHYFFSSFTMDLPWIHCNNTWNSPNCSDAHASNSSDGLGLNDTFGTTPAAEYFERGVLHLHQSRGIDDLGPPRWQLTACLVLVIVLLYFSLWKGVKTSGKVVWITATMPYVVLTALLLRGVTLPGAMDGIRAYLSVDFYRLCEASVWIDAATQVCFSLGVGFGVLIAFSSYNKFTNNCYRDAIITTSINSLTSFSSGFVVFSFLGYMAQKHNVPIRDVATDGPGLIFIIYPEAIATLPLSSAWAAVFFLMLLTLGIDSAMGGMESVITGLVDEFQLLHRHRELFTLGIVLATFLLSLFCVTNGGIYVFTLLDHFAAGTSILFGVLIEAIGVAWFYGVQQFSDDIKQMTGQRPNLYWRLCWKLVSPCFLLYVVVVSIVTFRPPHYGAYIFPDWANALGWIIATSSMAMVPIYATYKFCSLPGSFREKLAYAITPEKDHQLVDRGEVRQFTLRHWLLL
Summary of the method: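 Rats were anesthetized with 2.5% isoflurane for 3 min and decapitated, and coronal NAc slices were cut into oxygenated ACSF (pH 7.4). After 30 min recovery at room temperature, slices were recorded at 32 °C by carbon-fiber microelectrode. Single pulses (400 μA, 4 ms, monophasic) were given every 3 min until baseline stabilized over three stimulations.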

DAT-XC/W84C [5] = molecular target: T1, DAT-XC/W84C; assay: SCAM MTSEA-biotin biotinylation, HEK-293 cells; assay type: cell-based
Y156F-DAT = Y156F-DAT (Homo sapiens, UniProt Q01959, Y156F); assay: DA uptake inhibition assay, transfected COS-7 cells; assay type: cell-based
Y156F-DAT, sequence (Q01959 whole entry Y156F): as the sequence (Q01959 whole entry) above, with Y156F counted along it
Summary of the method: (§3)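 COS-7 cells (DMEM, 10% FBS, pen/strep, 37 °C, 5% CO2) were transiently transfected with WT or mutant human DAT using TransIT-LT1. Dopamine uptake was measured across a dose-response of test compound. Responses were normalized, and IC50 was obtained by nonlinear regression. Means and SEM come from three independent experiments, with the mutant compared against WT-DAT.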

hSERT = hSERT (Homo sapiens, UniProt P31645); assay type: cell-based; conditions: hDAT vs SERT
hSERT, sequence (P31645 whole entry): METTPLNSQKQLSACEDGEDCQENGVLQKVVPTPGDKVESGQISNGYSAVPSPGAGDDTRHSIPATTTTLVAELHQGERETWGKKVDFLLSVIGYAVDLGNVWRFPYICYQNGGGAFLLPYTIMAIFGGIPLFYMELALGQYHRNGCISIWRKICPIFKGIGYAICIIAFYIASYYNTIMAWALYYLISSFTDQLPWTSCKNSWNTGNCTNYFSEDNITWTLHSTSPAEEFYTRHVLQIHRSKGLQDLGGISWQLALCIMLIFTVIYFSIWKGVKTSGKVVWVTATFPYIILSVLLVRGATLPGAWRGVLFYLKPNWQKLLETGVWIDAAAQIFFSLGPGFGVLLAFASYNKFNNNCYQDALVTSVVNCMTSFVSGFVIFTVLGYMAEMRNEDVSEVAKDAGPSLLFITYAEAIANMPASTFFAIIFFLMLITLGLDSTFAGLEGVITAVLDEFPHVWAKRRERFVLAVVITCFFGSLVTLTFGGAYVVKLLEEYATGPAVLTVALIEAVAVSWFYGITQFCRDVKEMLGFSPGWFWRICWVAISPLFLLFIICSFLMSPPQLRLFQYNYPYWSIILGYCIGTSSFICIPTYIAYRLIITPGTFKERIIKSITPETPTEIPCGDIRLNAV
Summary of the method: (§4)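 MDCK cells stably expressing hDAT, hNET or hSERT were kept in DMEM with 10% FBS, pen/strep and blasticidin (5 μg/mL) at 37 °C, 5% CO2. Radiolabeled neurotransmitter uptake ([3H]-DA, [3H]serotonin) was measured against test compound dose. Results were normalized to percent of the highest response, and IC50 was fitted by nonlinear regression from three independent experiments.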

wild type DAT = assay: [3H]-DA uptake kinetic assay, transiently transfected COS-7 cells; assay type: cell-based, human; conditions: for Vmax of dopamine uptake: vehicle 71.5 ± 6.12
Summary of the method: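 WT human DAT was transiently expressed in COS-7 cells (TransIT-LT1). [3H]-dopamine saturation uptake was run with vehicle, 1 μM or 5 μM test compound. Vmax and Km were obtained from a Michaelis-Menten nonlinear regression fit. Figure data and kinetic constants are averaged over four independent experiments.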

DAT mutant D476N = assay: DA uptake dose-response inhibition assay, transiently expressed DAT mutant; assay type: cell-based, human; conditions: D476N vs DAT-WT
Summary of the method: as §2

[6] = test system: DAT cysteine mutant T473C; assay: SCAM MTSEA-biotin biotinylation, HEK-293 cells; assay type: cell-based, human; conditions: 20 μM KM822 coincubation
Summary of the method: as §1

[7] = test system: DAT cysteine mutant R544C; assay: SCAM MTSEA-biotin biotinylation, HEK-293 cells; assay type: cell-based, human; conditions: 20 μM KM822 coincubation
Summary of the method: as §1

hNET = hNET (Homo sapiens, UniProt P23975); assay type: cell-based; conditions: hDAT vs hNET
hNET, sequence (P23975 whole entry): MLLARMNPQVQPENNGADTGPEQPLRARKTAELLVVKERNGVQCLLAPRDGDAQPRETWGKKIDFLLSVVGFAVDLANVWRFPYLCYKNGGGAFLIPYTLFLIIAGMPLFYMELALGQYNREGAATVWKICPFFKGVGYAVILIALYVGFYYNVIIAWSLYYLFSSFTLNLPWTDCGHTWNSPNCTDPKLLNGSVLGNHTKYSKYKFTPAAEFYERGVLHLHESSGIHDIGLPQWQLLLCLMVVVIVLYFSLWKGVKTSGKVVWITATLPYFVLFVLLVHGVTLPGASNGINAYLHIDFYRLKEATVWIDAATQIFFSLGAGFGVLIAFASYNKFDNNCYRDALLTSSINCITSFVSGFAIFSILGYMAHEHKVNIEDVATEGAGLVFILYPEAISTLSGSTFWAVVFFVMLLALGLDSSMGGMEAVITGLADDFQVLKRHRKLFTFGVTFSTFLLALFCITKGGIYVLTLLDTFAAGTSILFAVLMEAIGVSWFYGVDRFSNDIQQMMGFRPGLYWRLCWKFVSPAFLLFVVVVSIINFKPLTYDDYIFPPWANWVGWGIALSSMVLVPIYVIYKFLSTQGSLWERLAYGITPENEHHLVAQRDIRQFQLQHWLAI
Summary of the method: as §4

Y335A-DAT = Y335A-DAT (Homo sapiens, UniProt Q01959, Y335A); assay: DA uptake inhibition assay, transfected COS-7 cells; assay type: cell-based
Y335A-DAT, sequence (Q01959 whole entry Y335A): as the sequence (Q01959 whole entry) above, with Y335A counted along it
Summary of the method: as §3

DAT-XC/T316C [8] = assay: SCAM MTSEA-biotin biotinylation, HEK-293 cells; assay type: cell-based, human
Summary of the method: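 HEK-293 cells (Lipojet transfection) expressed HA-tagged DAT-XC/T316C. […] Streptavidin-purified biotinylated DAT was immunoblotted with anti-HA, normalized to total DAT in unpurified lysate, then to the untreated band. Eight independent experiments were run.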

hDAT Y156F = conditions: cited from earlier work
DAT W84L = conditions: cited from earlier work
DAT [9] = molecular target: T2, DAT; assay: Synaptosomal dopamine uptake assay, striatal synaptosomes; assay type: biochemical
DAT Y335A = conditions: cited from earlier work
DAT-XC/T316C [10] = conditions: DAT-XC/T316C in the presence of cocaine; cited from earlier work
DAT-XC/A372C [11] = conditions: DAT-XC/A372C treated with cocaine; cited from earlier work

For `CCc1ccc2[nH]c3nc(SCCNS(=O)(=O)c4ccc(NC(C)=O)cc4)nnc3c2c1` [KM822], the “effect on MTSEA-biotin biotinylation” value [1] was “no effect”, the “change of potency in mutant” value (DAT-XC/W84C [2]) was “increase in potency” and the IC50 (WT-DAT) was 3.8 ± 0.88 µM. For the same compound, the “change of apparent potency in mutant” value (DAT mutant D385C) was “lowered”, the “effect on MTSEA-biotin labeling” value (DAT-XC/A372C [3]; 20 μM KM822) was “no significant change” and the “effect on stimulated DA release / cocaine-induced changes in DA release” value (DAT [4]) was “did not affect”. The “effect on cocaine-induced inhibition of DA uptake (app Km)” value (DAT [4]; cumulative cocaine, significant at 30 μM cocaine) was “significantly reduced”, the “effect on MTSEA-biotin biotinylation” value (DAT-XC/W84C [5]; 20 μM KM822 coincubation) was “significantly decreased” and the “potency in Y156F-DAT mutant as compared to WT-DAT” value (Y156F-DAT; COS-7 cells) was “unchanged”. The IC50 (Y156F-DAT; read-out: IC50 DA uptake inhibition, Y156F-DAT transfected COS-7 cells) was 3.3 ± 0.45 µM, the “potency for hDAT transport inhibition higher than for SERT” value (hSERT) was 50 folds and the “Vmax of dopamine uptake” value (wild type DAT; in the presence of 1 μM KM822) was 65.8 ± 8.71 μmol/min/well. The “Vmax of dopamine uptake” value (wild type DAT; in the presence of 5 μM KM822) was 57.9 ± 4.15 μmol/min/well, the “manner of dopamine uptake inhibition” value (wild type DAT; uptake kinetics) was “noncompetitive” and the “change of apparent potency in mutant” value (DAT mutant D476N) was “lowered”. The “effect on MTSEA-biotin biotinylation” value [6] was “no effect”, the “effect on MTSEA-biotin biotinylation” value [7] was “no effect” and the “potency for hDAT transport inhibition higher than for hNET” value (hNET) was 30 folds. The “potency reduction in Y335A mutant vs WT-DAT” value (Y335A-DAT; COS-7 cells) was 3 fold, the IC50 (Y335A-DAT; read-out: IC50 DA uptake inhibition, Y335A-DAT transfected COS-7 cells) was 12.8 ± 1.4 µM and the “effect on MTSEA-biotin labeling” value (DAT-XC/T316C [8]; 20 μM KM822) was “increased”.

For `CCCCN1[C@@H]2CC[C@H]1CC(OC(c1ccc(F)cc1)c1ccc(F)cc1)C2` (some centres unmarked) [JHW-007], the “potency change by Y156F mutation” value (hDAT Y156F) is listed as “significantly reduced”.

In the case of `NC(=O)C[S@+]([O-])C(c1ccccc1)c1ccccc1` [S-modafinil], the “potency change by Y156F mutation” value (hDAT Y156F) is given as “significantly reduced”.

In the case of `CN1[C@@H]2CC[C@H]1C[C@@H](OC(c1ccccc1)c1ccccc1)C2` [benztropine], the “change of apparent potency in W84 to leucine mutant” value (shortened to “change of apparent potency in W84”) (DAT W84L) is listed as “decrease in apparent potency”.

For `Fc1ccc(C(OCCN2CCN(CCCc3ccccc3)CC2)c2ccc(F)cc2)cc1` [GBR12909], the “change of apparent potency in W84” value (DAT W84L) is listed as “decrease in apparent potency” and the “total DA uptake in striatal synaptosomes” value (DAT [9]; 1 μM GBR12909) is listed as “significantly blocked”.

In the case of `COC(=O)[C@H]1[C@@H](OC(=O)c2ccccc2)C[C@@H]2CC[C@H]1N2C` [cocaine], the “potency change by Y335A mutation” value (DAT Y335A) is given as “markedly impairs”, the “effect on MTSEA-biotin labeling” value (DAT-XC/A372C [3]; 100 μM cocaine) is given as “no change in labeling” and the “labeling with a maleimide-based biotin molecule” value (DAT-XC/T316C [10]) is given as “increased labeling”. For the same compound, the “change of apparent potency in W84” value (DAT W84L) was “increased apparent potency”, the “effect on MTSEA-biotin labeling” value (DAT-XC/W84C [5]; 100 μM cocaine coincubation) was “not affected” and the “labeling with a maleimide-based biotin molecule” value (DAT-XC/A372C [11]) was “no change in labeling”. The “binding affinity change by Y156F mutation” value (hDAT Y156F) was “unaffected”, the “total DA uptake in striatal synaptosomes” value (DAT [9]; 100 μM cocaine) was “significantly blocked” and the “effect on MTSEA-biotin labeling” value (DAT-XC/T316C [8]; 100 μM cocaine) was “increased labeling”.
